ChEMBL document CHEMBL1153616, “Synthesis and antiviral activity of new pyrazole and thiazole derivatives” (Eur J Med Chem, 2009)
Converted amounts (≈) assume the structure as drawn. The source made the active and inactive calls. No cut-off for these calls is given here.

How the values were obtained:
[1] = Cytotoxicity against human HeLa cells assessed as minimum cytotoxic concentration required to cause microscopically detectable alteration in normal cell morphology; type: cell-based
Procedure, shortened: (§1)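 Run in parallel with antiviral assays on uninfected cell cultures; test compounds from 10 mg/ml DMSO stocks in serial dilution. Value is minimum cytotoxic concentration (MCC) producing microscopically detectable alteration of normal cell morphology.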

[2] = Selectivity index, ratio of MCC for african green monkey Vero cells to EC50 for Reovirus 1; type: toxicity, cell-based; conditions: read-out: Selectivity Index
Procedure, shortened: (§2)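 The ratio was MCC/EC50. MCC was the minimum concentration causing microscopically visible change in normal morphology of uninfected HEL, HeLa or Vero cells, scored in parallel with the antiviral test. EC50 came from the CPE assay: 100 CCID50 infection, 2 h adsorption at 37 °C, serial compound dilutions, and 3 days at 37 °C. It was the concentration protecting 50% of cells from virus-induced CPE.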

Vaccinia virus [3] = assay: Antiviral activity against Vaccinia virus Lister; type: functional, organism-based
Cowpox virus = assay: Antiviral activity against Cowpox virus Brighton; type: functional, organism-based; conditions: Cowpox virus (Brighton Red)
Coxsackievirus B4 [4] = assay: Antiviral activity against Coxsackievirus B4 infected in african green monkey Vero cells assessed as inhibition of virus-induced cytopathicity after 3 days; type: functional, organism-based; conditions: Enterovirus B, 72 h
Procedure, shortened: (§3)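 Confluent cell monolayers infected with 100 CCID50 virus; after 2 h adsorption at 37 °C, virus removed and serial compound dilutions added (DMSO stocks 10 mg/ml). Incubated 37 °C for 3 days until complete CPE in untreated virus control. EC50 = concentration protecting 50% of infected cells from viral cytopathogenicity; ">" marks highest concentration tested.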

Sindbis virus = assay: Antiviral activity against Sindbis virus infected in african green monkey Vero cells assessed as inhibition of virus-induced cytopathicity after 3 days postinfection; type: functional, organism-based; conditions: 72 h; procedure, shortened: as §3
Human alphaherpesvirus 1 [5] = assay: Antiviral activity against thymidine kinase-deficient ACV-resistant HSV1 KOS infected in human HEL cells assessed as inhibition of virus-induced cytopathicity after 3 days; type: functional, organism-based; conditions: Human alphaherpesvirus 1, KOS, 72 h
Vaccinia virus [6] = assay: Antiviral activity against Vaccinia virus Copenhagen; type: functional, organism-based; conditions: Orthopoxvirus vaccinia
[7] = Selectivity index, ratio of MCC for african green monkey Vero cells to EC50 for Coxsackievirus B4; type: toxicity, cell-based; conditions: read-out: Selectivity Index; procedure, shortened: as §2
[8] = Cytotoxicity against african green monkey Vero cells assessed as minimum cytotoxic concentration required to cause microscopically detectable alteration in normal cell morphology; type: cell-based; conditions: chlorocebus sabaeus; procedure, shortened: as §1
Vaccinia virus [9] = assay: Antiviral activity against Vaccinia virus infected in human HEL cells assessed as inhibition of virus-induced cytopathicity after 3 days; type: functional, organism-based; conditions: Orthopoxvirus vaccinia, 72 h
Human alphaherpesvirus 1 [10] = assay: Antiviral activity against HSV1 KOS infected in human HEL cells assessed as inhibition of virus-induced cytopathicity after 3 days; type: functional, organism-based; conditions: Human alphaherpesvirus 1, KOS, 72 h
[11] = system: Respiratory syncytial virus; assay: Antiviral activity against RSV infected in human HeLa cells assessed as inhibition of virus-induced cytopathicity after 3 days; type: functional, organism-based; conditions: 72 h; procedure, shortened: as §3
Coxsackievirus B4 [12] = assay: Antiviral activity against Coxsackievirus B4 infected in human HeLa cells assessed as inhibition of virus-induced cytopathicity after 3 days; type: functional, organism-based; conditions: Enterovirus B, 72 h
Procedure, shortened: (§4)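 Confluent cell monolayers infected with 100 CCID50 virus; after 2 h adsorption at 37 °C, virus removed and serial compound dilutions added (DMSO stocks 10 mg/ml). Incubated 37 °C for 3 days until complete CPE in untreated virus control.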

Punta Toro virus = assay: Antiviral activity against Punta Toro virus infected in african green monkey Vero cells assessed as inhibition of virus-induced cytopathicity after 3 days; type: functional, organism-based; conditions: 72 h; procedure, shortened: as §4
[13] = system: Vesicular stomatitis virus; assay: Antiviral activity against Vesicular stomatitis virus infected in human HeLa cells assessed as inhibition of virus-induced cytopathicity after 3 days; type: functional, organism-based; conditions: 72 h
[14] = Selectivity index, ratio of MCC for african green monkey Vero cells to EC50 for Sindbis virus; type: toxicity, cell-based; conditions: read-out: Selectivity Index; procedure, shortened: as §2
[15] = system: Mammalian orthoreovirus 1; assay: Antiviral activity against Reovirus 1 infected in african green monkey Vero cells assessed as inhibition of virus-induced cytopathicity after 3 days; type: functional, organism-based; conditions: Mammalian orthoreovirus 1, Vero, 72 h; procedure, shortened: as §3
[16] = system: Vesicular stomatitis virus; assay: Antiviral activity against Vesicular stomatitis virus infected in human HEL cells assessed as inhibition of virus-induced cytopathicity after 3 days; type: functional, organism-based; conditions: 72 h
[17] = Selectivity index, ratio of MCC for african green monkey Vero cells to EC50 for Punta Toro virus; type: toxicity, cell-based; conditions: read-out: Selectivity Index; procedure, shortened: as §2
Human alphaherpesvirus 2 = assay: Antiviral activity against HSV2 G infected in human HEL cells assessed as inhibition of virus-induced cytopathicity after 3 days; type: functional, organism-based; conditions: Human alphaherpesvirus 2, strain G, 72 h; procedure, shortened: as §3
Human respirovirus 3 = assay: Antiviral activity against Parainfluenza virus type 3 infected in african green monkey Vero cells assessed as inhibition of virus-induced cytopathicity after 3 days; type: functional, organism-based; conditions: Human respirovirus 3, Vero, 72 h; procedure, shortened: as §3
[18] = Cytotoxicity against HEL cells assessed as minimum cytotoxic concentration required to cause microscopically detectable alteration in normal cell morphology; type: cell-based; conditions: human; procedure, shortened: as §1
Vaccinia virus [19] = assay: Antiviral activity against Vaccinia virus Western Reserve; type: functional, organism-based; conditions: Orthopoxvirus vaccinia
[20] = Selectivity index, ratio of MCC for human HEL cells to EC50 for sVaccinia virus; type: toxicity, cell-based; procedure, shortened: as §2

**Q.** With `CC(=O)N1N=C(c2ccc(Cl)cc2)CC1c1ccc(OCc2ccccc2)cc1` (stereo not given) as the molecule, how does the MCC [1] read?
**A.** ≥ 20 µg/mL

**Q.** What about the selectivity ratio [2] of the same molecule?
**A.** 5

**Q.** What about the Activity (Vaccinia virus [3]) of the same molecule?
**A.** inactive

**Q.** What about the Activity (Cowpox virus) of the same molecule?
**A.** inactive

**Q.** And the EC50 (Coxsackievirus B4 [4])?
**A.** > 4 µg/mL

**Q.** What about the EC50 (Sindbis virus) of the same molecule?
**A.** > 4 µg/mL

**Q.** And the EC50 (Human alphaherpesvirus 1 [5])?
**A.** > 20 µg/mL

**Q.** And the Activity (Vaccinia virus [6])?
**A.** inactive

**Q.** What about the selectivity ratio [7] of the same molecule?
**A.** 5

**Q.** What about the MCC [8] of the same molecule?
**A.** 20 µg/mL

**Q.** And the EC50 (Vaccinia virus [9])?
**A.** 7 µg/mL (≈ 17.3 µM)

**Q.** And the EC50 (Human alphaherpesvirus 1 [10])?
**A.** > 20 µg/mL

**Q.** What about the EC50 [11] of the same molecule?
**A.** > 20 µg/mL

**Q.** And the EC50 (Coxsackievirus B4 [12])?
**A.** > 20 µg/mL

**Q.** And the EC50 (Punta Toro virus)?
**A.** > 4 µg/mL

**Q.** And the EC50 [13]?
**A.** > 20 µg/mL

**Q.** And the selectivity ratio [14]?
**A.** 5

**Q.** And the EC50 [15]?
**A.** > 4 µg/mL

**Q.** What about the EC50 [16] of the same molecule?
**A.** > 20 µg/mL

**Q.** What about the selectivity ratio [17] of the same molecule?
**A.** 5

**Q.** And the EC50 (Human alphaherpesvirus 2)?
**A.** > 20 µg/mL

**Q.** And the EC50 (Human respirovirus 3)?
**A.** > 4 µg/mL

**Q.** And the MCC [18]?
**A.** 100 µg/mL

**Q.** What about the Activity (Vaccinia virus [19]) of the same molecule?
**A.** inactive

**Q.** What about the selectivity ratio [20] of the same molecule?
**A.** 3.6
